# Experimental data published in ChEMBL document CHEMBL3044872, “Synthesis and quantitative structure-activity relationships of fluorine-containing 4,4-dihydroxylmethyl-2-aryliminooxazo(thiazo)lidines as trehalase inhibitors” (J Agric Food Chem, 2001).
# pIC50: −log10 of the molar value.
# What was measured:
# Drosophila melanogaster [1] = assay: Insecticidal activity against adult Drosophila melanogaster cultured on compound-treated corn media assessed as inhibition of flight at 200 ppm after 48 hr relative to control; assay type: functional
# Method in brief: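 Wild-type adult flies fed corn medium containing compound for 48 h. Flies ether-anesthetized for 2 min and glued by the abdomen to the arm of a computer-monitored flight mill; flown at 25 °C under natural light. Inhibition % = (1 − treated flight distance/untreated flight distance) × 100.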
# Uncharacterized protein = target: T1, Uncharacterized protein (Sus scrofa, UniProt I3LIR5); assay: Inhibition of Sus scrofa (pig) trehalase using trehaloase as substrate incubated for 15 min prior to substrate addition measured after 1.5 hr by spectrophotometric analysis
# T1 sequence (I3LIR5 whole entry): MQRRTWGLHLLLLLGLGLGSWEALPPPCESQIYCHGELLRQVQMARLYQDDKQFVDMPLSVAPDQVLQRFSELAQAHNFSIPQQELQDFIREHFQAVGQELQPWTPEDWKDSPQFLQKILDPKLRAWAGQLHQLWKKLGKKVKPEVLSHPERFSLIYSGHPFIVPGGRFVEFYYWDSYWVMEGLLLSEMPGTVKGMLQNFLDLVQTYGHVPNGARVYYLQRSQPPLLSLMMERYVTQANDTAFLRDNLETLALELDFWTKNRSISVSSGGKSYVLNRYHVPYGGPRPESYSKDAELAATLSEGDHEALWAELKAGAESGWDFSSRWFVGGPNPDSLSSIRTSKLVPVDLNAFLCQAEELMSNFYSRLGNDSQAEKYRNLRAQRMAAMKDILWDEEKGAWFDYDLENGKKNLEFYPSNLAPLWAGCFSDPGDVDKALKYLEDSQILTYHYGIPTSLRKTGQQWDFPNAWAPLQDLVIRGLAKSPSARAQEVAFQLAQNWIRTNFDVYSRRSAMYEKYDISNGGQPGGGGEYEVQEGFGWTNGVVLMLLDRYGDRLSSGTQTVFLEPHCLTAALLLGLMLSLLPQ
# Method in brief: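 Porcine trehalase (1.08 µg) in […], pH 5.5, preincubated with compound in DMSO for 15 min at 37 °C. […] added, then incubated 1.5 h at 37 °C. Stopped with Ba(OH)2/Zn(OH)2 and centrifuged. Glucose measured by glucose oxidase/peroxidase/ABTS (30 min, room temperature), A660, against a glucose standard curve. At least 5 concentrations; expressed as pIC50.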
# Drosophila melanogaster [2] = assay: Larvicidal activity against Drosophila melanogaster at 200 ppm relative to control; assay type: functional
# Method in brief: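 One hundred wild-type eggs placed on 8 cm3 yeast/corn meal/agar medium containing compound at 200 ppm, dissolved in DMSO.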
# Trehalase = target: T2, Trehalase (Bombyx mori, UniProt P32358); assay: Inhibition of Bombyx mori trehalase
# T2 sequence (P32358 whole entry): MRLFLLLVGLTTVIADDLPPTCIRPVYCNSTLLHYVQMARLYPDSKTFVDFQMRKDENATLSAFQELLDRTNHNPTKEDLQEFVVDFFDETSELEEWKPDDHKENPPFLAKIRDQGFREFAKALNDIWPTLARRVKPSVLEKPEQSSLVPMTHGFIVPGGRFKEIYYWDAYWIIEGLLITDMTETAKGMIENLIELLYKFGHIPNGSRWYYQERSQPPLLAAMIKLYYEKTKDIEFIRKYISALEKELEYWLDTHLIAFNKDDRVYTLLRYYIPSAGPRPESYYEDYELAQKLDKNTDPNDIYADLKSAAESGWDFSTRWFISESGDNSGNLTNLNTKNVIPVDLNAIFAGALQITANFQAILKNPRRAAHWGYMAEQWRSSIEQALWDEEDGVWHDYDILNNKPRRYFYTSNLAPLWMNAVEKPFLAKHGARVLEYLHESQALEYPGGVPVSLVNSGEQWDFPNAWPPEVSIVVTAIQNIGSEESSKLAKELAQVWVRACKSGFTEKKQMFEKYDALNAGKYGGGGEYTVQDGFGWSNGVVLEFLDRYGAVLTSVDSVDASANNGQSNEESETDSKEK
pIC50 (Uncharacterized protein),Compound,inhibition at 200 ppm (Drosophila melanogaster [1]) [%],Activity (Drosophila melanogaster [2]) [%],pIC50 (Trehalase)
4.12,OCC1(CO)CO/C(=N\c2ccccc2F)N1,30.7,45.2,–
3.08,OCC1(CO)CS/C(=N\c2ccccc2F)N1,45.4,66.5,–
3.58,OCC1(CO)CO/C(=N\c2ccc(F)cc2)N1,35.7,56.3,–
3.24,OCC1(CO)CS/C(=N\c2ccc(F)cc2)N1,37.2,60.4,–
3.05,OCC1(CO)CO/C(=N\c2ccc(F)cc2F)N1,2.7,17.2,–
2.21,OCC1(CO)CS/C(=N\c2ccc(F)cc2F)N1,1.7,35.1,–
4.45,OCC1(CO)CO/C(=N\c2ccc(F)c(Cl)c2)N1,37.2,65,–
3.62,OCC1(CO)CS/C(=N\c2ccc(F)c(Cl)c2)N1,49.7,76,–
4.07,OCC1(CO)CO/C(=N\c2ccc(F)c(F)c2F)N1,16.6,50.4,–
3.15,OCC1(CO)CS/C(=N\c2ccc(F)c(F)c2F)N1,26.9,65.3,–
–,OC[C@H]1O[C@H](NC2=N[C@@H]3[C@H](O2)[C@@H](O)[C@H](O)[C@]3(O)CO)[C@H](O)[C@@H](O)[C@@H]1O [TREHAZOLIN],–,–,7.31
